Assay results published in ChEMBL document CHEMBL1287793, “Green synthesis and biological evaluation of some novel azoles as antimicrobial agents” (2010).
Activity calls are given as the source filed them. The calls are words filed in the database; no cut-off is given here.

What was measured:
Assay type in all cases: functional
Staphylococcus aureus = test: Antimicrobial activity against Staphylococcus aureus after 18 to 20 hrs at 37degC by disc diffusion method
Summary of the method: (§1)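 Agar diffusion disc assay: bacterial inoculum of 1 × 10⁸ bacteria/mL spread on Mueller Hinton agar. 6 mm filter paper discs loaded with sample dissolved in DMSO. Chloramphenicol at 10 mcg/disc served as control. Plates incubated 18–20 h at 37 °C. Read-out was the zone of inhibition in mm.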

Escherichia coli = test: Antimicrobial activity against Escherichia coli after 18 to 20 hrs at 37degC by disc diffusion method; summary of the method: as §1
Bacillus subtilis = test: Antimicrobial activity against Bacillus subtilis after 18 to 20 hrs at 37degC by disc diffusion method; summary of the method: as §1
Pseudomonas aeruginosa = test: Antimicrobial activity against Pseudomonas aeruginosa after 18 to 20 hrs at 37degC by disc diffusion method; summary of the method: as §1
Aspergillus niger = test: Antimicrobial activity against Aspergillus niger after 18 to 20 hrs at 37degC by disc diffusion method
Summary of the method: (§2)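 Fungal inoculum of 1 × 10⁶/mL spread on potato dextrose agar. 6 mm filter paper discs received sample dissolved in DMSO. Nystatin at 100 U/disc was the antifungal control. Plates incubated 18–20 h at 37 °C, then the zone of inhibition was measured in mm.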

Candida albicans = test: Antimicrobial activity against Candida albicans after 18 to 20 hrs at 37degC by disc diffusion method; summary of the method: as §2

Row | Compound | diameter of the inhibition zone (DIZ) (Staphylococcus aureus) | diameter of the inhibition zone (DIZ) (Escherichia coli) | diameter of the inhibition zone (DIZ) (Bacillus subtilis) | diameter of the inhibition zone (DIZ) (Pseudomonas aeruginosa) | diameter of the inhibition zone (DIZ) (Aspergillus niger) | diameter of the inhibition zone (DIZ) (Candida albicans) | inhibition zone (IZ) (Aspergillus niger) [mm]
1 | COc1c(F)c(F)cc2c(=O)c(-c3nnc(Nc4cccc(C)c4)s3)cn(C3CC3)c12 | inactive | 23.8 mm | inactive | 27.1 mm | inactive | inactive | 
2 | COc1c(F)c(F)cc2c(=O)c(-c3nnc(Nc4ccccc4C)s3)cn(C3CC3)c12 | inactive | inactive | inactive | inactive | inactive | inactive | 
3 | COc1c(F)c(F)cc2c(=O)c(C(=O)NNC(=S)Nc3cccc(C)c3)cn(C3CC3)c12 | inactive | inactive | inactive | inactive | inactive | inactive | 
4 | COc1c(F)c(F)cc2c(=O)c(-c3n[nH]c(=S)n3-c3ccccc3C)cn(C3CC3)c12 | 21.2 mm | inactive | inactive | inactive | 20.8 mm | inactive | 
5 | COc1c(F)c(F)cc2c(=O)c(-c3nnc(Nc4ccccc4C)o3)cn(C3CC3)c12 | inactive | inactive | inactive | inactive | inactive | inactive | 
6 | COc1c(F)c(F)cc2c(=O)c(-c3nnc(Nc4ccc(Cl)cc4)o3)cn(C3CC3)c12 | 21.06 mm | inactive | 24.6 mm | 26.1 mm |  | 22.5 mm | 
7 | COc1c(F)c(F)cc2c(=O)c(C(=O)NNC(=S)Nc3ccc(Cl)cc3)cn(C3CC3)c12 | 15.9 mm | 15 mm | 15.1 mm | 22.6 mm | inactive | inactive | 
8 | COc1c(F)c(F)cc2c(=O)c(-c3nnc(Nc4ccccc4)s3)cn(C3CC3)c12 | 17 mm | 24 mm | 27 mm | 22 mm | 26.1 mm | 16.3 mm | 
9 | COc1ccc(Nc2nnc(-c3cn(C4CC4)c4c(OC)c(F)c(F)cc4c3=O)o2)cc1 | 28 mm | inactive | 26.7 mm |  | 28.1 mm | 25.3 mm | 
10 | COc1c(F)c(F)cc2c(=O)c(C(=O)NNC(=S)Nc3ccccc3C)cn(C3CC3)c12 | 17.2 mm | 18.5 mm | 20.1 mm | 20.1 mm | 18 mm |  | 
11 | O=C(N[C@H](CO)[C@H](O)c1ccc([N+](=O)[O-])cc1)C(Cl)Cl [CHLORAMPHENICOL] | 32.8 mm | 29.14 mm | 30.11 mm | 24.68 mm |  |  | 
12 | COc1c(F)c(F)cc2c(=O)c(-c3nnc(Nc4cccc(C)c4)o3)cn(C3CC3)c12 | inactive | inactive | 21 mm | inactive | inactive | inactive | 
13 | COc1c(F)c(F)cc2c(=O)c(-c3n[nH]c(=S)n3-c3ccccc3)cn(C3CC3)c12 | 21 mm | inactive | inactive | inactive | 19.9 mm | inactive | 
14 | NYSTATIN |  |  |  |  |  |  | 21.1
15 | COc1c(F)c(F)cc2c(=O)c(-c3nnc(Nc4ccccc4)o3)cn(C3CC3)c12 | 18.8 mm | inactive | 25.4 mm |  | 14.7 mm |  | 
16 | COc1c(F)c(F)cc2c(=O)c(-c3n[nH]c(=S)n3-c3cccc(C)c3)cn(C3CC3)c12 | 19.8 mm | inactive | inactive | inactive | 21.8 mm | inactive | 
17 | COc1ccc(Nc2nnc(-c3cn(C4CC4)c4c(OC)c(F)c(F)cc4c3=O)s2)cc1 | inactive | inactive | inactive | inactive | inactive | inactive | 
18 | COc1c(F)c(F)cc2c(=O)c(-c3n[nH]c(=S)n3-c3ccc(Cl)cc3)cn(C3CC3)c12 | 22.2 mm | inactive | inactive | inactive | 21.5 mm | inactive | 
19 | COc1ccc(NC(=S)NNC(=O)c2cn(C3CC3)c3c(OC)c(F)c(F)cc3c2=O)cc1 | 14.3 mm | 16.6 mm | 15.3 mm | 22.8 mm | inactive | inactive | 
20 | COc1c(F)c(F)cc2c(=O)c(-c3nnc(Nc4ccc(Cl)cc4)s3)cn(C3CC3)c12 | 21 mm | inactive | 28 mm | inactive | inactive | 22 mm | 
21 | COc1c(F)c(F)cc2c(=O)c(C(=O)NNC(=S)Nc3ccccc3)cn(C3CC3)c12 | 23.9 mm | 24.1 mm | 24.1 mm | 24.2 mm | inactive | 14.2 mm | 
22 | COc1ccc(-n2c(-c3cn(C4CC4)c4c(OC)c(F)c(F)cc4c3=O)n[nH]c2=S)cc1 | 23.4 mm | inactive | inactive | inactive | 21.6 mm | inactive | 
